Source: ChEMBL document CHEMBL1155279, “1,5-Diaryl-2-ethyl pyrrole derivatives as antimycobacterial agents: design, synthesis, and microbiological evaluation” (Eur J Med Chem, 2009)
In brackets after ≈: the same amount, converted by molar mass.

Tests used:
[1] = tested on: Mycobacterium avium; experiment: Antimycobacterial activity against Mycobacterium avium CIP 103317 by twofold agar dilution method; format: functional
Outline: (§1)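 Twofold agar dilution in Middlebrook 7H11 agar with 10% OADC (oleic acid, albumin, dextrose). Compounds dissolved in DMSO at 5 mg/mL (one in ethanol at 6 mg/mL), stock, stored cold. MIC determined for each strain. Strains: M. tuberculosis CIP 103471, H37Rv ATCC 27294, rifampicin-resistant ATCC 35838, M. avium CIP 103317.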

[2] = Cytotoxicity against african green monkey Vero cells after 72 hrs; format: cell-based; conditions: chlorocebus sabaeus
Outline: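 Vero cells exposed to compounds (stocks 5 mg/mL in DMSO; one compound 6 mg/mL in ethanol). After 72 h incubation, cells examined microscopically for morphological changes. Maximum non-toxic dose (MNTD) taken as the highest drug concentration producing no morphological change.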

[3] = tested on: Mycobacterium tuberculosis; experiment: Antimycobacterial activity against Mycobacterium tuberculosis H37Rv by twofold agar dilution method; format: functional; outline: as §1
[4] = Protection index, ratio of MNTD for african green monkey Vero cells to MIC for Mycobacterium tuberculosis CIP 103471; format: functional
Outline: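 Vero cells exposed to drug; after 72 h of incubation, morphology was checked microscopically. MNTD is the highest concentration with no morphological change. PI = MNTD/MIC, with MIC from twofold agar dilution in Middlebrook 7H11 + 10% OADC against M. tuberculosis CIP 103471.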

[5] = tested on: Mycobacterium tuberculosis; experiment: Antimycobacterial activity against Mycobacterium tuberculosis CIP 103471 by twofold agar dilution method; format: functional; outline: as §1

| SMILES | MIC [1] | MNTC at 72 h [2] | MIC [3] | PI [4] | MIC [5] |
| --- | --- | --- | --- | --- | --- |
| CCc1c(CN2CCSCC2)cc(-c2ccc(F)cc2)n1-c1ccccc1F | 8 µg/mL (≈ 20.1 µM) | 8 µg/mL | 2 µg/mL (≈ 5.02 µM) | 4 | 2 µg/mL (≈ 5.02 µM) |
| Cc1c(CN2CCSCC2)cc(-c2ccc(F)cc2)n1-c1ccc(F)cc1 | – | – | – | 8 | 1 µg/mL (≈ 2.6 µM) |
| CO[C@H]1/C=C/O[C@@]2(C)Oc3c(C)c(O)c4c(O)c(c(/C=N/N5CCN(C)CC5)c(O)c4c3C2=O)NC(=O)/C(C)=C\C=C\[C@H](C)[C@H](O)[C@@H](C)[C@@H](O)[C@@H](C)[C@H](OC(C)=O)[C@@H]1C [RIFAMPIN] | 0.25 µg/mL (≈ 0.304 µM) | 64 µg/mL | 0.25 µg/mL (≈ 0.304 µM) | 256 | 0.25 µg/mL (≈ 0.304 µM) |
| CCc1c(CN2CCSCC2)cc(-c2ccccc2)n1-c1ccc(F)cc1 | 16 µg/mL (≈ 42 µM) | 16 µg/mL | 4 µg/mL (≈ 10.5 µM) | 8 | 2 µg/mL (≈ 5.26 µM) |
| Cc1c(CN2CCSCC2)cc(-c2ccccc2)n1-c1ccc(F)cc1 | – | – | – | 20 | 0.4 µg/mL (≈ 1.09 µM) |
| Cc1c(CN2CCSCC2)cc(-c2ccccc2F)n1-c1ccccc1F | – | – | – | 32 | 1 µg/mL (≈ 2.6 µM) |
| Cc1c(CN2CCSCC2)cc(-c2ccc(F)cc2)n1-c1ccccc1 | – | – | – | 8 | 0.5 µg/mL (≈ 1.36 µM) |
| CCc1c(CN2CCSCC2)cc(-c2ccc(F)cc2)n1-c1ccccc1 | 8 µg/mL (≈ 21 µM) | 8 µg/mL | 1 µg/mL (≈ 2.63 µM) | 8 | 1 µg/mL (≈ 2.63 µM) |
| Cc1c(CN2CCSCC2)cc(-c2ccccc2)n1-c1ccccc1 | – | – | – | 32 | 1 µg/mL (≈ 2.87 µM) |
| CCc1c(CN2CCSCC2)cc(-c2ccc(C)cc2)n1-c1ccc(F)cc1 | 16 µg/mL (≈ 40.6 µM) | > 128 µg/mL | 0.25 µg/mL (≈ 0.634 µM) | >512 | 0.25 µg/mL (≈ 0.634 µM) |
| CN[C@@H]1[C@H](O[C@H]2[C@H](O[C@H]3[C@H](O)[C@@H](O)[C@H](N=C(N)N)[C@@H](O)[C@@H]3N=C(N)N)O[C@@H](C)[C@]2(O)C=O)O[C@@H](CO)[C@H](O)[C@H]1O [STREPTOMYCIN] | 8 µg/mL (≈ 13.8 µM) | 128 µg/mL | 0.5 µg/mL (≈ 0.86 µM) | 256 | 0.5 µg/mL (≈ 0.86 µM) |
| CCc1c(CN2CCSCC2)cc(-c2ccc(F)cc2)n1-c1ccc(F)cc1 | 16 µg/mL (≈ 40.1 µM) | 8 µg/mL | – | 0.5 | 16 µg/mL (≈ 40.1 µM) |
| Cc1c(CN2CCN(C)CC2)cc(-c2ccc(Cl)cc2)n1-c1ccc(Cl)cc1 | 0.5 µg/mL (≈ 1.21 µM) | 4 µg/mL | 1 µg/mL (≈ 2.41 µM) | 4 | 1 µg/mL (≈ 2.41 µM) |
| Cc1ccc(-c2cc(CN3CCSCC3)c(C)n2-c2ccc(F)cc2)cc1 | – | – | – | 256 | 0.25 µg/mL (≈ 0.657 µM) |
| CCc1c(CN2CCN(C)CC2)cc(-c2ccc(Cl)cc2)n1-c1ccc(Cl)cc1 | 4 µg/mL (≈ 9.34 µM) | 8 µg/mL | 4 µg/mL (≈ 9.34 µM) | 4 | 2 µg/mL (≈ 4.67 µM) |
| CCc1c(CN2CCSCC2)cc(-c2ccccc2)n1-c1ccccc1 | 8 µg/mL (≈ 22.1 µM) | 16 µg/mL | 4 µg/mL (≈ 11 µM) | 8 | 2 µg/mL (≈ 5.52 µM) |
| CCc1c(CN2CCSCC2)cc(-c2ccccc2F)n1-c1ccccc1F | 16 µg/mL (≈ 40.1 µM) | 8 µg/mL | 8 µg/mL (≈ 20.1 µM) | 2 | 4 µg/mL (≈ 10 µM) |
| Cc1c(CN2CCSCC2)cc(-c2ccc(F)cc2)n1-c1ccccc1F | – | – | – | 16 | 0.5 µg/mL (≈ 1.3 µM) |
